High-throughput results: PubChem, several laboratories
b-catenin transl = beta-catenin nuclear translocation modulation. HeLa beta-catenin nuclear translocation, immunofluorescence imaging. nuclear translocation activity, % at 5 µM. 190,000 tested, 0.3% active. AID 1665;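 active means nuclear translocation activity above 50% at 5 µM, with a well cell count of 50 or more; inconclusive means wells under 50 cells across six images, flagged as toxic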;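 further: per-cell ratio of nuclear to cytoplasmic median beta-catenin stain intensity; plate controls were DMSO negative control for no effect and GSK-3 inhibitor IX positive control for full effect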
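System: Human HeLa cells, endogenous beta-catenin | Compound dosing: 5 µM primary, 0.02–20 µM confirmation | Timing: 24 h compound exposure at 37°C, 5% CO2 | Measured by: Fluorescence imaging of beta-catenin antibody stain plus DAPI | Read-out basis: % activation of per-cell nuclear versus cytoplasmic median beta-catenin signal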
Hsp70 act = Hsp70 transcriptional activation, primary screen | activation, % at 10 µM | HeLa Hsp70 promoter luciferase reporter, luminescence; scaled: vehicle 0, proteasome-inhibitor control 100% | AID 1203 | 200,000 tested, 0.04% active;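 active means activation above the mean across all tested compounds plus 3 SD, cutoff set per campaign, cut at about 5.5% in these data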;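 further: 100% = MG132 at 30 µM as the positive control and 0% = DMSO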
Dynein transport = dynein cargo transport inhibition; z-score, hits read low; 3617.4 mouse cells, GR-EGFP nuclear translocation imaging; test concentration mostly 20 µM; stimulated with dexamethasone, 1 µM; hits give low values; 220,000 tested, 0.47% active;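 active means plate z-score of nuclear minus cytoplasmic receptor signal below a set negative limit, without overly bright fluorescence or cell loss, cut at about -3.5 in these data, passing the limit was not always enough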;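 further: z-score of nuclear minus cytoplasmic ring GR-EGFP intensity difference per well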
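Buffer or medium: tetracycline-free induction medium containing charcoal-stripped FBS / Reagent: dexamethasone agonist, 1.0 µM final, for 30 min / Technique: automated 10x imaging of fixed Hoechst-stained cells / Times: induction 48 h, compound 1 h, agonist 30 min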
MT stabilizer = microtubule stabilization, imaging screen | HeLa tubulin immunostaining HCS, 24 h; share of cells brighter than vehicle mean+2SD | % tubulin-high responders, % at 10 µM | 200,000 tested, 0.83% active | AID 2205;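 active means plate Z-score above 3 for both tubulin-high and condensed-nucleus cell shares, with cell loss under 80%, at 10 µM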;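 further: anti alpha tubulin signal scored within the nucleus-defined area of each cell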
Autophagy HCS = modulators of autophagy. calls only at 10 µM (by protocol). AID 463193. 190,000 tested, 0.98% active. MEF GFP-LC3 puncta imaging; test concentration mostly 10 µM;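 active means percentage of spot-positive cells more than 3 SD above its plate mean, without a fluorescence outlier flag or 80% toxicity; inconclusive means no clear call, values can overlap the other calls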;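 further: spot-positive cell cutoff set from DMSO-treated cells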
Dynein confirm = dynein cargo transport inhibition, confirmation | AID 463116 | shares compounds with Dynein transport | 3617.4 GR-EGFP nuclear translocation imaging, dexamethasone-induced | calls only at 20 µM | 1,000 tested, 69% active;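 active means inhibition of receptor movement into the nucleus at or above a set limit in both runs, with normal cell brightness and cell count; inconclusive means limit reached in only one run, brightness and count normal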;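 further: dexamethasone at 1 µM final in well for 30 min; nuclear minus cytoplasmic GR-EGFP mean intensity difference in channel 2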
* hit, by the source's call. Compounds with a hit are over-represented: about 2.1% of the library has one in this group of screens.

What do the screens show for `COc1ccc(C(Nc2ccccc2)P(=O)(Oc2ccccc2)Oc2ccccc2)cc1` (stereo not given)?
b-catenin transl: -1; Hsp70 act: -1; Dynein transport: -0.48; MT stabilizer: 1; Autophagy HCS: inactive

What do the screens show for `CC[n+]1c(/C=C/C=C/c2ccc(N(C)C)cc2)sc2ccccc21`?
b-catenin transl: 2; Dynein transport: -3.7*; Dynein confirm: active

Results for CCN(CC)c1ccc(CC2C(=O)N(C)C(=O)N(C)C2=O)cc1 ?
b-catenin transl: -1; Hsp70 act: 0; Dynein transport: -1.3; MT stabilizer: 4; Autophagy HCS: inactive

Results for COc1ccc(N2C(=O)NC(=O)/C(=C\c3ccc([N+](=O)[O-])s3)C2=O)cc1 ?
b-catenin transl: 1; Hsp70 act: 0; Dynein transport: -7.1*; MT stabilizer: 4; Autophagy HCS: inactive; Dynein confirm: active

How did O=C(c1ccc2c(c1)OCO2)C1CCCN(CC2CCCCC2)C1 (stereo not given) do in these assays?
b-catenin transl: -2; Hsp70 act: 0; Dynein transport: 4.7; MT stabilizer: 2; Autophagy HCS: inactive

Results for COc1ccccc1N1C(=O)NC(=O)/C(=C\c2cnn(-c3ccccc3)c2)C1=O ?
b-catenin transl: -1; Hsp70 act: 0; Dynein transport: 0.85; MT stabilizer: 6; Autophagy HCS: inactive

Results for CCOP(=O)(OCC)c1ccc(OP(=O)(c2cccc([N+](=O)[O-])c2)c2cccc([N+](=O)[O-])c2)cc1 ?
b-catenin transl: 1; Dynein transport: -0.68

What do the screens show for `CCOc1ccc(N2C(=O)NC(=O)/C(=C\c3cc(OC)c(OC)cc3[N+](=O)[O-])C2=O)cc1`?
b-catenin transl: 0; Hsp70 act: 0; Dynein transport: -0.28; MT stabilizer: 3; Autophagy HCS: inactive

What do the screens show for `COc1cccc(N2C(=O)NC(=O)/C(=C/c3ccc4c(c3)Cc3ccccc3-4)C2=O)c1`?
b-catenin transl: -8; Hsp70 act: 0; Dynein transport: -0.96; MT stabilizer: 1; Autophagy HCS: inactive

Results for COc1ccc(N2C(=O)NC(=O)/C(=C/c3ccc([N+](=O)[O-])s3)C2=O)cc1 ?
b-catenin transl: 0; Dynein transport: -5.3*; Dynein confirm: active

Results for CC(=O)OC(C)(C)/C=C/C(=O)[C@](C)(O)[C@H]1[C@H](O)C[C@@]2(C)[C@@H]3CC=C4[C@H](C[C@H](O)C(=O)C4(C)C)[C@]3(C)C(=O)C[C@]12C ?
Hsp70 act: 0; Dynein transport: -3.7*; MT stabilizer: 40*; Autophagy HCS: inconclusive; Dynein confirm: inconclusive

What do the screens show for `O=C(/C=C/C=C/c1ccccc1)CC1(O)C(=O)Nc2ccccc21` (stereo not given)?
b-catenin transl: 0; Hsp70 act: 1; Dynein transport: -2.4; MT stabilizer: 6; Autophagy HCS: inactive

Results for COc1cc(/C=C/[N+](=O)[O-])ccc1O ?
b-catenin transl: -2; Hsp70 act: 0; Dynein transport: -5.7*; MT stabilizer: 4; Autophagy HCS: inactive; Dynein confirm: active

Results for O=C1NC(=O)N(Cc2ccccc2)C(=O)/C1=C/C=C/c1ccco1 ?
b-catenin transl: 1; Dynein transport: -6*; Dynein confirm: active

What do the screens show for `CCN(CC)c1ccc(/C=C/[N+](=O)[O-])cc1`?
b-catenin transl: -3; Hsp70 act: 0; Dynein transport: -4.2*; MT stabilizer: 2; Autophagy HCS: inactive; Dynein confirm: active

How did COc1ccc(CN2C(=O)NC(=O)/C(=C/c3ccc([N+](=O)[O-])s3)C2=O)cc1 do in these assays?
b-catenin transl: -2; Dynein transport: -4.3*; Dynein confirm: active

Results for COc1ccccc1N1C(=O)NC(=O)/C(=C/c2ccc([N+](=O)[O-])s2)C1=O ?
b-catenin transl: 0; Dynein transport: -5.8*; Dynein confirm: active

What do the screens show for `CC(C)c1ccc(N2C(=O)NC(=O)/C(=C\c3cnc(-c4ccccc4)nc3)C2=O)cc1`?
b-catenin transl: -2; Hsp70 act: 0; Dynein transport: -0.42; MT stabilizer: 3; Autophagy HCS: inactive

Results for CCOC(=O)c1c(-n2c(C)cc(C=C3C(=O)NC(=S)NC3=O)c2C)sc2c1CCCC2 ?
b-catenin transl: 4; Hsp70 act: 0; Dynein transport: -4.6*; MT stabilizer: 68; Autophagy HCS: inactive; Dynein confirm: active

What do the screens show for `COc1ccc(-c2nn(CCC#N)cc2C(=O)Nc2ccccc2Br)cc1[N+](=O)[O-]`?
b-catenin transl: 1; Dynein transport: 0.14

How did CC(C)N1C(=O)/C(=C/C=C/c2ccco2)C(=O)N(Cc2ccco2)C1=O do in these assays?
b-catenin transl: 3; Hsp70 act: 0; Dynein transport: -2.1; MT stabilizer: 3; Autophagy HCS: inactive

What do the screens show for `CN(C)c1ccc(/C=C/C=C/c2sc3ccccc3[n+]2C)cc1`?
b-catenin transl: 2; Dynein transport: -0.28

What do the screens show for `Cc1nn(Cc2ccc(Cl)cc2Cl)c(Cl)c1C(=O)NC1CCCc2ccccc21` (stereo not given)?
b-catenin transl: 2; Hsp70 act: 0; Dynein transport: -0.35; MT stabilizer: 4; Autophagy HCS: inactive

Results for COc1cccc(N2C(=O)NC(=O)/C(=C/c3ccc([N+](=O)[O-])s3)C2=O)c1 ?
b-catenin transl: 2; Dynein transport: -5.6*; Dynein confirm: active

What do the screens show for `CC(C)n1c(O)c(C2c3cc(Cl)ccc3Oc3[nH]c(=O)n(C(C)C)c(=O)c32)c(=O)[nH]c1=O` (stereo not given)?
b-catenin transl: 0; Dynein transport: -5.3*; Dynein confirm: active

How did CC(C)c1ccc(N2C(=O)NC(=O)/C(=C\C=C\c3ccco3)C2=O)cc1 do in these assays?
b-catenin transl: 1; Hsp70 act: 1; Dynein transport: -3.9*; MT stabilizer: 5; Autophagy HCS: inactive; Dynein confirm: active

How did CN(C)CCNC(=O)c1cccn(Cc2cc(C(F)(F)F)cc(C(F)(F)F)c2)c1=O do in these assays?
b-catenin transl: -4; Hsp70 act: 0; Dynein transport: -0.45; MT stabilizer: 2; Autophagy HCS: inactive

How did CCN1C(=O)C(=C/C=C/c2ccco2)C(=O)N(CC)C1=S do in these assays?
b-catenin transl: 1; Hsp70 act: 0; Dynein transport: -4.5*; MT stabilizer: 3; Autophagy HCS: inactive; Dynein confirm: active
